*1 amine or outer side, *2 acyl side, *3 side chain or, on linkers, in order; H or OH if unused. Where a SMILES comes first, the peptide text is derived from it. [ ]: non-standard residue; d: D form. The star is where a group is joined. X2 = CC(C)[C@H](N[*:1])C(=O)NC(=O)[*:2]; X1 = Fc1ccc2c(C3CCN(*)CC3)noc2c1
Experiments:
Type in all cases: functional
[1] = test system: Fusarium oxysporum; assay: Antifungal activity against Fusarium oxysporum after 72 hrs by microdilution method
[2] = test system: Aspergillus flavus; assay: Antifungal activity against Aspergillus flavus after 72 hrs by microdilution method
[3] = test system: Aspergillus flavus; assay: Antifungal activity against Aspergillus flavus after 24 hrs by agar well diffusion method
Procedure, shortened: (§1)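 Fungi subcultured in 25 mL nutrient broth for one day to give inoculum, then spread on solidified Sabouraud agar. Wells punched with a 6 mm cork borer and filled with 0.1 mL test solution in DMSO, prepared from a 1 mg/mL stock. Bavistin as reference, DMSO as negative control. Read-out is inhibition zone diameter (mm).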

[4] = test system: Escherichia coli; assay: Antimicrobial activity against Escherichia coli after 72 hrs by microdilution method
[5] = test system: Staphylococcus; assay: Antimicrobial activity against coagulase positive Staphylococcus after 24 hrs by agar well diffusion method
Procedure, shortened: (§2)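 Bacteria grown in nutrient broth at 37 °C for 24 h, subcultured in 25 mL broth at room temperature, then spread on nutrient agar. Wells (6 mm cork borer) filled with 0.1 mL test solution in DMSO, prepared from a 1 mg/mL stock. Amoxicillin as reference, DMSO as negative control. Plates kept 24 h at 37 °C; inhibition zone measured in mm.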

[6] = test system: Klebsiella pneumoniae; assay: Antimicrobial activity against Klebsiella pneumoniae after 72 hrs by microdilution method
[7] = test system: Staphylococcus; assay: Antimicrobial activity against coagulase positive Staphylococcus after 72 hrs by microdilution method
[8] = test system: Klebsiella pneumoniae; assay: Antimicrobial activity against Klebsiella pneumoniae after 24 hrs by agar well diffusion method; procedure, shortened: as §2
[9] = test system: Aspergillus niger; assay: Antifungal activity against Aspergillus niger after 72 hrs by microdilution method
[10] = test system: Escherichia coli; assay: Antimicrobial activity against Escherichia coli after 24 hrs by agar well diffusion method; procedure, shortened: as §2
[11] = test system: Aspergillus niger; assay: Antifungal activity against Aspergillus niger after 24 hrs by agar well diffusion method; procedure, shortened: as §1
[12] = test system: Xanthomonas oryzae; assay: Antimicrobial activity against Xanthomonas oryzae after 24 hrs by agar well diffusion method
[13] = test system: Xanthomonas oryzae; assay: Antimicrobial activity against Xanthomonas oryzae after 72 hrs by microdilution method
[14] = test system: Fusarium oxysporum; assay: Antifungal activity against Fusarium oxysporum after 24 hrs by agar well diffusion method; procedure, shortened: as §1

| Compound | MIC [1] [µg/mL] | MIC [2] [µg/mL] | inhibition zone (IZ) [3] [mm] | MIC [4] [µg/mL] | inhibition zone (IZ) [5] [mm] | MIC [6] [µg/mL] | MIC [7] [µg/mL] | inhibition zone (IZ) [8] [mm] | MIC [9] [µg/mL] | inhibition zone (IZ) [10] [mm] | inhibition zone (IZ) [11] [mm] | inhibition zone (IZ) [12] [mm] | MIC [13] [µg/mL] | inhibition zone (IZ) [14] [mm] |
| --- | --- | --- | --- | --- | --- | --- | --- | --- | --- | --- | --- | --- | --- | --- |
| CC(C)[C@H](NC(=O)CN)C(=O)NCC(=O)N[C@H](C(=O)N1CCC[C@H]1C(=O)N1CCC(c2noc3cc(F)ccc23)CC1)C(C)C.O=C(O)C(F)(F)F (H-GVGVP-X1) | 10 | 9 | 17 | 11 | 15 | 8 | 10 | 17 | 8 | 23 | 27 | 17 | 10 | 21 |
| CC(C)[C@H](NC(=O)CNC(=O)[C@@H]1CCCN1C(=O)[C@H](Cc1ccccc1)NC(=O)CNC(=O)[C@H](Cc1ccccc1)NC(=O)CNC(=O)[C@@H]1CCCN1C(=O)[C@H](Cc1ccccc1)NC(=O)CNC(=O)[C@@H](NC(=O)CNC(=O)[C@@H]1CCCN1C(=O)[C@@H](NC(=O)NC(=O)[C@@H](NC(=O)CNC(=O)[C@@H]1CCCN1C(=O)[C@H](Cc1ccccc1)NC(=O)CNC(=O)[C@H](CCC(=O)O)NC(=O)CN)C(C)C)C(C)C)C(C)C)C(=O)NCC(=O)N[C@H](C(=O)N1CCC[C@H]1C(=O)NCC(=O)N[C@H](C(=O)NCC(=O)N[C@@H](Cc1ccccc1)C(=O)N1CCC[C@H]1C(=O)N1CCC(c2noc3cc(F)ccc23)CC1)C(C)C)C(C)C.O=C(O)C(F)(F)F (H-GEGFPG[X2]VPGVGFPGFGFPGVGVPGVGFP-X1) | 5 | 4 | 28 | 12 | 16 | 10 | 13 | 11 | 4 | 12 | 34 | 14 | 10 | 28 |
| NCC(=O)NCC(=O)N[C@@H](Cc1ccccc1)C(=O)N1CCC[C@H]1C(=O)N1CCC(c2noc3cc(F)ccc23)CC1.O=C(O)C(F)(F)F (H-GGFP-X1) | 16 | 15 | 16 | 14 | 14 | 11 | 13 | 15 | 11 | 22 | 25 | 16 | 11 | 20 |
